Source: PubChem BioAssay (Sanford-Burnham Center for Chemical Genomics)
Compounds with a hit are over-represented: about 1.8% of the library has one in this group of screens.
LMPTP inh – LMPTP phosphatase inhibitors, primary screen, biochemical, fluorescence intensity, uHTS; Low molecular weight phosphotyrosine protein phosphatase (Homo sapiens), P24666; recombinant LMPTP-A, OMFP fluorogenic substrate; inhibition, % at 20 µM; hit rate 0.22% among 360,000; AID 651560, 2012;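 active means compounds that cut the enzyme signal by at least half of the control window in the single-dose screen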
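Material: LMPTP-A; amount: 0.625 nM enzyme; doses: single 20 µM dose; times: reaction 50 min, room temperature, dark; technique: fluorescence intensity of OMFP turnover product; benchmarks: no-enzyme and uninhibited controls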
DNMT1 inh – human DNMT1 methyltransferase inhibitors, primary screen, biochemical, molecular beacon, fluorescence, HinP1I cleavage, uHTS; inhibition (reported as % activation of signal), % at 10 µM; hit rate 0.83% among 360,000; AID 588458, 2011; in the data active means inhibition above about 50%
Scp-1 inhibitor – Scp-1 phosphatase inhibitors, primary screen, biochemical, colorimetric, uHTS; hit rate 0.88% among 340,000; Carboxy-terminal domain RNA polymerase II polypeptide A small phosphatase 1 (Homo …; Recombinant Scp1, phosphopeptide, malachite green phosphate absorbance; AID 493091, 2011; inhibition, % at 20 µM;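 active means inhibition above about 50% at 20 µM, limit read from the data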
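Times: enzyme reaction 45 min at room temperature, colour 5 min, stabilisation 30 min. Material: SCP-1 catalytic fragment, aa 76-261. Medium: Acidic Tris acetate buffer with magnesium and detergent. Signal: colorimetric free-phosphate detection, absorbance 630 nm. Read-out basis: % inhibition of SCP-1 phosphate liberation. Reagent: Phosphorylated 17-residue peptide substrate.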
SUMO1 PPI mod – modulators of SUMO1 protein-protein interactions, primary screen, biochemical, uHTS | Small ubiquitin-related modifier 1 (Homo sapiens), P63165 | SUMO1 binding to a labelled peptide, TR-FRET, 1 h | inhibition, % at 20 µM | hit rate 0.33% among 360,000 | AID 602429, 2012; in the data active means inhibition above about 37%
STEP block – STEP phosphatase inhibitors, primary screen, biochemical, fluorescence intensity, uHTS. recombinant STEP, OMFP fluorogenic substrate. inhibition, % at 20 µM. hit rate 0.25% among 360,000. AID 588621, 2011. Tyrosine-protein phosphatase non-receptor type 5 (Homo sapiens), P54829;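 active means inhibition at 20 µM, scaled per plate between control wells, above about 37%, limit read from the data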
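Assay system: isolated STEP enzyme. Buffer or medium: pH 6.0 Bis-Tris with DTT and Tween 20. Also added: fluorogenic phosphatase substrate OMFP at 25 µM final. Dosing: 20 µM, 1% DMSO. Timing: 20 min reaction, room temperature, in the dark. Measured by: fluorescence intensity, excitation 480 nm, emission 540 nm. Evaluation: normalized % inhibition.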
Scp-1 conf – Scp-1 phosphatase inhibitors, retest, confirmation, biochemical, colorimetric, single concentration | inhibition, % at 20 µM | hit rate 61% among 2,500 | shares compounds with Scp-1 inhibitor | recombinant SCP-1 catalytic domain, phosphate release, malachite green absorbance | AID 540281, 2011
Scp-1 MG ctr – colorimetric readout interference by compounds, confirmation, artefact control for Scp-1 inhibitor project, biochemical, single concentration; 2,500 tested, under 10 active; shares compounds with Scp-1 inhibitor; AID 540313, 2011; Colorimetric interference counterscreen, malachite green absorbance 630 nm; apparent inhibition (interference), % at 20 µM;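 further: compounds added after enzyme reaction finished so only phosphate colour detection is probed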
Scp-1 Tm shift – Scp-1 binding by thermal shift, confirmation, orthogonal assay for Scp-1 inhibitor project, biophysical, differential scanning fluorimetry | shares compounds with Scp-1 inhibitor | Recombinant SCP1, Sypro Orange thermal shift Tm | thermal shift relative to vanadate control, % at 40 µM | hit rate 25% among 1,500 | AID 540329, 2011;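 active means substances whose mean melting-temperature shift, as a percentage of the reference inhibitor's shift, reaches about 5.3%, limit read from the data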
Each line names hits and unclear results; the compound was inactive in the other large screens (follow-up assays come after a bar, where shown).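 How the source made its calls, unless noted: active means inhibition of at least 30% at 20 µM; inactive means the rest.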

COc1ccc(C(=O)Nc2ccc3c(c2)C(=O)c2ccccc2C3=O)cc1OC	DNMT1 inh 57, Scp-1 inhibitor 66, STEP block 55 | Scp-1 conf inactive | Scp-1 MG ctr inactive
O=C(NCc1ccccc1)/C(=C/c1ccccc1)NC(=O)c1ccco1	none
O=C(O)CN1C(=O)/C(=C\c2ccccc2OCc2ccc(Cl)cc2Cl)SC1=S	none
Cc1nc2ccccc2c2oc(C(=O)N3CCN(C(=O)c4ccco4)CC3)cc12	none
CCOCCCN(C(=O)Cn1nnc(-c2ccc(C)o2)n1)C(C(=O)NC1CCCC1)c1ccco1 (configuration not stated)	none
CCCCOc1ccc(CNC(=O)NS(=O)(=O)c2ccc(OCC(C)C)cc2)cc1	Scp-1 inhibitor 52.3 | Scp-1 conf 39.0 | Scp-1 MG ctr inactive | Scp-1 Tm shift inactive
COc1ccc(C(CNS(=O)(=O)c2ccc(NC(C)=O)c(OC)c2)N2CCCCC2)cc1 (configuration not stated)	Scp-1 inhibitor 50 | Scp-1 conf inactive | Scp-1 MG ctr inactive
Cc1ccc(S(=O)(=O)N(C)C)cc1NC(=O)COC(=O)C1=COCCO1	none
CCCC(=O)Nc1cc(=O)n(C)c(=O)n1C	none
C[C@H](CO)N1C[C@H](C)[C@@H](CN(C)S(C)(=O)=O)Oc2c(NC(=O)c3ccncc3)cccc2C1=O	Scp-1 inhibitor 54.9 | Scp-1 conf inactive | Scp-1 MG ctr inactive
O=c1[nH]cc(CCc2ccccc2)c(=O)[nH]1	none (no result: Scp-1 inhibitor)
Cc1nn(C)c(C)c1N1C(=O)c2cccc3c(Br)ccc(c23)C1=O	none
O=C1NCCCC2c3c(cc(Br)c(O)c3Br)OC12N1CCCCC1 (configuration not stated)	Scp-1 inhibitor 57 | Scp-1 conf inactive | Scp-1 MG ctr inactive
C#Cc1ccc([C@@H]2C=C(C(=O)O)O[C@H](OCc3ccc(CO)cc3)C2)cc1	Scp-1 inhibitor 57 | Scp-1 conf 68 | Scp-1 MG ctr inactive | Scp-1 Tm shift inactive
Cc1cccc(CN(CC(=O)N/N=C/c2ccco2)S(=O)(=O)c2ccc(Cl)cc2)c1	Scp-1 inhibitor 58.0 | Scp-1 conf 48.1 | Scp-1 MG ctr inactive | Scp-1 Tm shift inactive
CN1CCN(Cc2cc(=O)oc3cc4c(cc23)CCC4)CC1	none
Cc1nn(CC(=O)NCCCN2CCC(N3CCCCC3)CC2)c(=O)c2cc(-c3ccccc3)nn12	none
CC(OC(=O)c1cc(S(=O)(=O)N2CCOCC2)ccc1F)C(=O)NCc1ccc2c(c1)OCO2 (configuration not stated)	none
CC1CCN(C(=O)c2cc(-c3ccccc3O)on2)CC1	Scp-1 inhibitor 53 | Scp-1 conf inactive | Scp-1 MG ctr inactive
COc1ccccc1C(=O)Nc1ccnn1C1CCN(CC2CC=CCC2)CC1 (configuration not stated)	none
O=C(CSc1ccsc1[N+](=O)[O-])N1CCN(c2ccccc2)CC1	Scp-1 inhibitor 64 | Scp-1 conf 76 | Scp-1 MG ctr inactive | Scp-1 Tm shift inactive
O=C(NCC1CCCO1)c1ccccc1 (configuration not stated)	none
Nc1nc(NCCCN2CCOCC2)nc(Nc2cccc(Cl)c2)c1[N+](=O)[O-]	none
COC(=O)Nc1ccc2c(c1)N(C(=O)CCN(C)C)c1ccccc1CC2	none
CCN(CC)c1ccc2cc(-c3nc4ccccc4n3C)c(=O)oc2c1	none
